According to ChEMBL document CHEMBL1955820, “Diazeniumdiolated carbamates: a novel class of nitric oxide donors” (Bioorg Med Chem, 2012):

How the values were obtained:
[1] = Prodrug activation in human TERT immortalized BJ-5ta cells assessed as intracellular NO-release by measuring increase in fluorescence at 10 uM after 90 mins by DAF-FM diacetate-based fluorescence assay relative to control; assay type: cell-based; settings: htert-bj, 1.5 h
Method in brief: (§1)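 BJ-5ta cells, grown in DMEM:199 medium (4:1) with 10% fetal calf serum, were loaded with 2.5 µM DAF-FM diacetate in HBSS for 30 min at 37 °C, 5% CO2, then rinsed into fresh HBSS. Compound in DMSO was added at 10 µM final for 90 min, with DMSO as control. Fluorescence was read at ex 485/em 525 nm. Mean of 16 independent experiments.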

U-937 [2] = experiment: Drug uptake in human U937 cells by DAF-FM diacetate-based fluorescence assay; assay type: ADME, cell-based
Method in brief: (§2)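 U937 cells in RPMI 1640 with 10% fetal calf serum at 37 °C, 5% CO2. Probe loading used 2.5 µM DAF-FM diacetate in HBSS for 30 min. Cells were then spun down, rinsed and resuspended in fresh HBSS. Compound in DMSO was added at 10 µM final for 90 min, with DMSO as control. Fluorescence was read at ex 485/em 525 nm.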

[3] = Drug uptake in human TERT immortalized BJ-5ta cells by DAF-FM diacetate-based fluorescence assay; assay type: ADME, cell-based; settings: htert-bj; method in brief: as §1
[4] = Prodrug activation in PBS assessed as production of nitrous oxide per mol of prodrug by gas chromatography in presence of GSH; settings: buffer
Method in brief: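 Glutathione-activated release in pH 7.4 buffer with 3.6–3.9 mM GSH and 50 µM DTPA, argon-sparged, at 37 °C. Prodrug was injected from a 10 mM DMSO stock. N2O was measured by GC with electron capture detection on a packed ShinCarbon column: 90 to 200 °C at 20 °C/min, He carrier 30 mL/min.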

U-937 [5] = experiment: Prodrug activation in human U937 cells assessed as intracellular NO-release by measuring increase in fluorescence at 10 uM after 90 mins by DAF-FM diacetate-based fluorescence assay relative to control; assay type: cell-based; settings: u-937, 1.5 h; method in brief: as §2

Drug uptake (U-937 [2]) | Drug metabolism [4] [mol/mol] | fold change (FC) (U-937 [5]) | SMILES | fold change (FC) [1] | Drug uptake [3]
Active | 0.02 | 10.5 | CC(C)N(C(=O)OC(C)(C)C)/[N+]([O-])=N/Oc1ccc([N+](=O)[O-])cc1[N+](=O)[O-] | 49.67 | Active
Active | – | 5.56 | CC(=O)OCO/N=[N+](\[O-])N(C(=O)OC(C)(C)C)C(C)C | 7.29 | Active

SMILES | Drug uptake (U-937 [2]) | Drug metabolism [4] [mol/mol] | fold change (FC) (U-937 [5]) | fold change (FC) [1] | Drug uptake [3]
CCOC(=O)N1CCN(/[N+]([O-])=N/Oc2ccc([N+](=O)[O-])cc2[N+](=O)[O-])CC1 | – | – | 2.64 | 5.48 | –
